ChEMBL document CHEMBL5230171, “Expanding the structure-activity relationships of alkynyl diphenylurea scaffold as promising antibacterial agents” (RSC Med Chem, 2023)
In brackets after ≈: the same amount, converted by molar mass. Activity calls are given as the source filed them. The rule behind the calls is not given here.

Legend:
[1] = tested on: Staphylococcus aureus; assay: Antibacterial activity against vancomycin resistant Staphylococcus aureus 12 assessed as inhibition of bacterial growth at 0.5 ug/ml incubated for 18 to 20 hrs by CLSI protocol based broth microdilution method; type: functional, organism-based; conditions: dose 0.5 µg/ml, time 18-20 hrs
[2] = tested on: Staphylococcus aureus; assay: Antibacterial activity against vancomycin resistant Staphylococcus aureus 10 assessed as inhibition of bacterial growth at 0.5 ug/ml incubated for 18 to 20 hrs by CLSI protocol based broth microdilution method; type: functional, organism-based; conditions: dose 0.5 µg/ml, time 18-20 hrs
[3] = tested on: Staphylococcus aureus; assay: Antibacterial activity against methicillin sensitive Staphylococcus aureus 6538 assessed as inhibition of bacterial growth at 0.5 ug/ml incubated for 18 to 20 hrs by CLSI protocol based broth microdilution method; type: functional, organism-based; conditions: dose 0.5 µg/ml, time 18-20 hrs
Summary of the method: (§1)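 Staphylococcal and E. coli strains were diluted from a 0.5 McFarland suspension in cation-adjusted Mueller Hinton broth to ~5 × 10^5 CFU mL−1. They were incubated with serial dilutions of test agent in broth microdilution, and the MIC was recorded.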

[4] = tested on: Staphylococcus aureus; assay: Antibacterial activity against vancomycin resistant Staphylococcus aureus 9 assessed as inhibition of bacterial growth at 0.5 ug/ml incubated for 18 to 20 hrs by CLSI protocol based broth microdilution method; type: functional, organism-based; conditions: dose 0.5 µg/ml, time 18-20 hrs
[5] = tested on: Staphylococcus aureus; assay: Antibacterial activity against methicillin resistant Staphylococcus aureus 384 assessed as inhibition of bacterial growth at 0.5 ug/ml incubated for 18 to 20 hrs by CLSI protocol based broth microdilution method; type: functional, organism-based; conditions: dose 0.5 µg/ml, time 18-20 hrs
[6] = tested on: Staphylococcus aureus; assay: Antibacterial activity against methicillin sensitive Staphylococcus aureus 107 assessed as inhibition of bacterial growth at 0.5 ug/ml incubated for 18 to 20 hrs by CLSI protocol based broth microdilution method; type: functional, organism-based; conditions: dose 0.5 µg/ml, time 18-20 hrs; summary of the method: as §1
[7] = tested on: Staphylococcus aureus; assay: Antibacterial activity against methicillin resistant Staphylococcus aureus 385 assessed as inhibition of bacterial growth at 0.5 ug/ml incubated for 18 to 20 hrs by CLSI protocol based broth microdilution method; type: functional, organism-based; conditions: dose 0.5 µg/ml, time 18-20 hrs
[8] = tested on: Staphylococcus aureus; assay: Antibacterial activity against methicillin resistant Staphylococcus aureus NRS384 USA300 assessed as inhibition of bacterial growth incubated for 18 to 20 hrs by CLSI protocol based broth microdilution method; type: functional; conditions: time 18-20 hrs
Summary of the method: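 Broth microdilution against staphylococcal clinical isolates. Each strain was prepared as a 0.5 McFarland suspension and diluted in cation-adjusted Mueller Hinton broth to ~5 × 10^5 CFU mL−1. Serial dilutions of test agents in DMSO stock were incubated with the bacteria, and the MIC was recorded.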

[9] = tested on: Staphylococcus aureus; assay: Antibacterial activity against methicillin resistant Staphylococcus aureus 119 assessed as inhibition of bacterial growth at 0.5 ug/ml incubated for 18 to 20 hrs by CLSI protocol based broth microdilution method; type: functional, organism-based; conditions: dose 0.5 µg/ml, time 18-20 hrs
[10] = tested on: Staphylococcus aureus; assay: Antibacterial activity against methicillin resistant Staphylococcus aureus 386 assessed as inhibition of bacterial growth at 0.5 ug/ml incubated for 18 to 20 hrs by CLSI protocol based broth microdilution method; type: functional, organism-based; conditions: dose 0.5 µg/ml, time 18-20 hrs
[11] = tested on: Staphylococcus aureus; assay: Antibacterial activity against methicillin resistant Staphylococcus aureus 123 assessed as inhibition of bacterial growth at 0.5 ug/ml incubated for 18 to 20 hrs by CLSI protocol based broth microdilution method; type: functional, organism-based; conditions: dose 0.5 µg/ml, time 18-20 hrs
[12] = Cytotoxicity against human HaCaT cells assessed as tolerance by measuring cell viability at 64 ug/ml incubated for 24 hrs by MTS assay relative to control; type: toxicity, cell-based; conditions: at 64 µg/mL, read-out: Activity
Summary of the method: (§2)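 Vero or HaCaT cells were exposed to 32, 64 and 128 μg mL−1 compound in triplicate for 24 h at 37 °C, 5% CO2, with a DMSO control. MTS was then added for 4 h and OD490 read. Analysis used two-way ANOVA with Dunnett's post hoc test (p < 0.05).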

[13] = tested on: Vero; assay: Cytotoxicity against African green monkey Vero cells assessed as reduction in cell viability at 64 ug/ml incubated for 24 hrs by MTS assay; type: toxicity, cell-based; conditions: chlorocebus sabaeus, dose 64 µg/ml; summary of the method: as §2

Row | Compound | Activity [1] | Activity [2] | Activity [3] | Activity [4] | Activity [5] | Activity [6] | Activity [7] | MIC ([8]; read-out: MIC) | Activity [9] | Activity [10] | Activity [11] | viability at 24 h, 64 ug/ml [12] | MIC [8] | Activity [13]
1 | C/C(=N\NC(=N)N)c1ccc(NC(=O)Nc2ccc(C#CC(C)(C)C)cc2)cc1 | Active | Active | Active | Active | Active | Active | Active | 0.5 µg/mL (≈ 1.28 µM) | Active | Active | Active |  |  | 
2 | CCCC#Cc1ccc(NC(=O)Nc2ccc(/C(C)=N/NC(=N)N)cc2)cc1 |  |  |  |  |  |  |  | 0.5 µg/mL (≈ 1.33 µM) |  |  |  |  |  | 
3 | C/C(=N\NC(=N)N)c1ccc(NC(=O)Nc2ccc(C#CC3CCCCC3)cc2)cc1 |  |  |  |  |  |  |  | 4000 µg/mL (≈ 9600 µM) |  |  |  |  |  | 
4 | CC(=O)NC[C@H]1CN(c2ccc(N3CCOCC3)c(F)c2)C(=O)O1 | Active | Active | Active | Active | Active | Active | Active |  | Active | Active | Active |  |  | 
5 | C/C(=N\NC(=N)N)c1ccc(NC(=O)Nc2ccc(C#CC3CCCC3)cc2)cc1 | Active | Active | Active | Active | Active | Active | Active |  | Active | Active | Active | 100% | 2 µg/mL (≈ 4.97 µM) | Non-Toxic
